Measured values published in ChEMBL document CHEMBL4049387, “Combination of l-Carnitine with Lipophilic Linkage-Donating Gemcitabine Derivatives as Intestinal Novel Organic Cation Transporter 2-Targeting Oral Prodrugs” (J Med Chem, 2017).
The source made the active and inactive calls. No cut-off for these calls is given here.

Experiments:
BXPC-3 [1] = assay: Cytotoxicity against human BxPC3 cells assessed as decrease in cell viability after 48 hrs by MTT assay; assay type: functional, cell-based
Summary of the method: (§1)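 BxPC-3 and Caco-2 cells exposed to compounds for 48 h. Viability read by MTT assay kit. IC50 calculated from dose-response.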

[2] = biological target: T1, Organic cation/carnitine transporter 2 (Homo sapiens, UniProt O76082); assay: Drug transport assessed as OCTN2 transporter mediated cell permeability in human Caco2 cells across apical to basolateral side at 25 uM after 15 to 120 mins by UPLC-MS/MS method relative to gemcitabine; assay type: ADME, cell-based; conditions: caco-2, 25 µM
T1 sequence (O76082 whole entry): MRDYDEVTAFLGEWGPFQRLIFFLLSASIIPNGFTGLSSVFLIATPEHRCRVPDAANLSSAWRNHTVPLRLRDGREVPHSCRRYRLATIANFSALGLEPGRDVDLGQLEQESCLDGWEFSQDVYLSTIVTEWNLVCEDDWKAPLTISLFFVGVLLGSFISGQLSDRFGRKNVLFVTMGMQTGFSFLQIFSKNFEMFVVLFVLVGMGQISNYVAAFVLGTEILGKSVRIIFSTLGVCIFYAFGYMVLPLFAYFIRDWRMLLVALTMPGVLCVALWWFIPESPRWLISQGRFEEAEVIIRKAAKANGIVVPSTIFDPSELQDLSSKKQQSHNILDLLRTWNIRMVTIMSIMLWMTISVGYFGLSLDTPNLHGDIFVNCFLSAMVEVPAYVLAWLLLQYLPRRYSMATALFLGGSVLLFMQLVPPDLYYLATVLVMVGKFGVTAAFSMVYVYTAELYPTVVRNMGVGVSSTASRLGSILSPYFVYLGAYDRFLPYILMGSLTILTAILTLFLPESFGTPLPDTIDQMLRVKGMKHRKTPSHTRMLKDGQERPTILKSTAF
Summary of the method: (§2)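 Caco-2 cells seeded at 1.0×10^5 cells/well on 0.4 µm polycarbonate inserts, cultured 21 days in MEM; monolayers with TEER over 250 Ω·cm² used. Compound at 25 µM final in HBSS, added apically, with or without 100 µM L-carnitine, 37 °C. Basolateral samples taken at 15, 30, 45, 60, 90, 120 min. Analysed by UPLC-MS/MS to give Papp. Triplicate runs.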

[3] = Terminal half-life in Wistar rat at 50 mg/kg, po administered as single dose by UPLC-MS/MS method; assay type: ADME, organism-based; conditions: in vivo, read-out: beta t1/2 (converted)
Summary of the method: (§3)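 Wistar rats, six per group, single oral dose equivalent to 50 mg/kg gemcitabine; separate group given gemcitabine iv at 7.5 mg/kg. Oral sampling at 5, 10, 15, 30 min and 1, 2, 4, 6, 8, 12, 24 h; iv at 15, 30 min and 2, 4, 8, 12, 24 h. Blood into THU-pretreated heparinized tubes, centrifuged 3000 × g 15 min, plasma at -80 °C. Prodrug and gemcitabine quantified by UPLC-MS/MS. F = AUCpo×Div/AUCiv/Dpo×100%.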

Rattus norvegicus [4] = assay: AUC (0 to 24 hrs) in Wistar rat at 50 mg/kg, po administered as single dose by UPLC-MS/MS method; assay type: ADME, organism-based; parameters: dose 50 mg/kg, time < 24 hr, route oral; conditions: in vivo; summary of the method: as §3
[5] = biological target: T1, Organic cation/carnitine transporter 2; assay: Ratio of drug transport assessed as OCTN2 transporter mediated drug uptake in human Caco2 cells at 100 uM in absence of L-carnitine to drug transport assessed as OCTN2 transporter mediated drug uptake in human Caco2 cells at 100 uM in presence of L-carnitine; assay type: ADME, cell-based; conditions: caco-2, 100 µM
[6] = biological target: T1, Organic cation/carnitine transporter 2; assay: Drug transport assessed as Vmax for OCTN2 transporter mediated drug uptake in human Caco2 cells after 10 mins by Eadie-Hofstee plot method; assay type: ADME, cell-based; conditions: caco-2, 10 min
[7] = biological target: T1, Organic cation/carnitine transporter 2; assay: Ratio of drug transport assessed as OCTN2 transporter mediated cell permeability in human Caco2 cells at 25 uM in absence of L-carnitine to drug transport assessed as OCTN2 transporter mediated cell permeability in human Caco2 cells at 25 uM in presence of L-carnitine; assay type: ADME, cell-based; conditions: caco-2, 25 µM; summary of the method: as §2
[8] = Tmax in Wistar rat at 50 mg/kg, po administered as single dose by UPLC-MS/MS method; assay type: ADME, organism-based; conditions: in vivo; summary of the method: as §3
[9] = biological target: T1, Organic cation/carnitine transporter 2; assay: Ratio of drug transport assessed as OCTN2 transporter mediated drug uptake in human Caco2 cells at 1 to 800 uM in presence of Na+ to drug transport assessed as OCTN2 transporter mediated drug uptake in human Caco2 cells at 1 to 800 uM in presence of N-methyl-D-glucamine; assay type: ADME, cell-based; conditions: caco-2, 800 µM
[10] = Half life in pH 1.2 phosphate buffer at 5 uM by HPLC method; assay type: physicochemical
Summary of the method: (§4)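 Compound dissolved at 5 µM in phosphate buffer (pH 1.2, 6.8 or 7.4), held at 37 °C for 24 h. Aliquots taken at intervals and analysed by HPLC. t1/2 = 0.693/k from linear regression of pseudo-first-order kinetics.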

OCTN2 = assay: Ratio of drug transport in OCTN2 (unknown origin) expressing HEK293 cells assessed as transporter-mediated drug uptake at 25 uM to drug uptake in HEK293 cells at 25 uM; assay type: ADME, cell-based; conditions: human, HEK293 cells expressing OCTN2, against HEK293 cells
Summary of the method: (§5)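 OCTN2-transfected HEK293 cells and mock HEK293 cells incubated with 25 µM compound at 37 °C for 15 min, then cellular uptake measured; n = 2.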

[11] = Oral bioavailability in Wistar rat at 50 mg/kg administered as single dose by UPLC-MS/MS method; assay type: ADME, organism-based; conditions: in vivo; summary of the method: as §3
[12] = Half life in pH 7.4 phosphate buffer at 5 uM by HPLC method; assay type: physicochemical; summary of the method: as §4
[13] = Oral bioavailability in Wistar rat at 50 mg/kg administered as single dose in presence of L-carnitine by UPLC-MS/MS method; assay type: ADME, organism-based; conditions: in vivo, with L-carnitine
Summary of the method: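 Rats dosed orally with prodrug at a gemcitabine-equivalent dose of 50 mg/kg, co-administered with 40 mM L-carnitine. Serial blood at 5 min–24 h into THU-pretreated heparinized tubes. Plasma measured by UPLC-MS/MS. Absolute bioavailability calculated against iv gemcitabine at 7.5 mg/kg.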

[14] = Half life in rat hepatic homogenates at 5 uM by HPLC method; assay type: ADME, tissue-based, Liver
Summary of the method: (§6)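 Compound at 5 µM final in rat plasma, 20% rat hepatic homogenate or 20% rat intestinal homogenate at 37 °C for 24 h. Homogenates made by homogenizing 0.3 g saline-washed tissue in 1 mL saline, spun 13,000 rpm 4 °C 5 min. Sampled at intervals, analysed by HPLC. t1/2 = 0.693/k.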

[15] = biological target: T2, Organic cation/carnitine transporter 2 (Rattus norvegicus, UniProt O70594); assay: Ratio of drug transport assessed as OCTN2 transporter mediated effective permeability in rat jejunum at 76 uM in absence of L-carnitine to drug transport assessed as OCTN2 transporter mediated effective permeability in rat jejunum at 76 uM in presence of L-carnitine; assay type: ADME
T2 sequence (O70594 whole entry): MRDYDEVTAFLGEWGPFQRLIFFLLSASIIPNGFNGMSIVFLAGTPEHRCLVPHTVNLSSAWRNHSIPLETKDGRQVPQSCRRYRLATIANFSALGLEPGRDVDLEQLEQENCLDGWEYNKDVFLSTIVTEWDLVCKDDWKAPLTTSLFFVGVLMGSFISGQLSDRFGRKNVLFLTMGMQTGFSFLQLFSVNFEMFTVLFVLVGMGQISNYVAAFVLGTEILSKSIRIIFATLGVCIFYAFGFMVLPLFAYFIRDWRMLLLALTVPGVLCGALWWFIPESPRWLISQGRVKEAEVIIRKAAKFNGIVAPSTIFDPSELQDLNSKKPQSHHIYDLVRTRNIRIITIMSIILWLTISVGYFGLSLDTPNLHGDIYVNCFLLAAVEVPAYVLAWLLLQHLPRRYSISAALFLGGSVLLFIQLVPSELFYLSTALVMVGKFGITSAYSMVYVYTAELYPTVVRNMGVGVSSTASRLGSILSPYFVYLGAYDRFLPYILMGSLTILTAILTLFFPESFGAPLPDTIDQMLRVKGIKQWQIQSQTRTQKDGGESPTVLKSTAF

[16] = Half life in rat plasma at 5 uM by HPLC method; assay type: ADME, cell-free; summary of the method: as §6
[17] = Drug level in Wistar rat portal blood at 50 mg/kg administered as single dose at 2 hrs by UPLC-MS/MS method; assay type: ADME, organism-based; conditions: read-out: Drug uptake
Summary of the method: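 Rats given single oral dose equivalent to 50 mg/kg gemcitabine. Portal vein and systemic plasma sampled at 2 h. Prodrug and gemcitabine measured by UPLC-MS/MS.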

[18] = biological target: T2, Organic cation/carnitine transporter 2; assay: Ratio of drug transport assessed as OCTN2 transporter mediated effective permeability in rat duodenum at 76 uM in absence of L-carnitine to drug transport assessed as OCTN2 transporter mediated effective permeability in rat duodenum at 76 uM in presence of L-carnitine; assay type: ADME
[19] = Half life in rat intestinal homogenates at 5 uM by HPLC method; assay type: ADME, tissue-based, Intestine; summary of the method: as §6
[20] = Stability of the compound in pH 6.8 phosphate buffer at 5 uM by HPLC method; assay type: physicochemical; conditions: pH 6.8, 5 µM; summary of the method: as §4
[21] = Half life in pH 6.8 phosphate buffer at 5 uM by HPLC method; assay type: physicochemical; summary of the method: as §4
Rattus norvegicus [22] = assay: AUC (0 to 24 hrs) in Wistar rat at 7.5 mg/kg, iv administered as single dose by UPLC-MS/MS method; assay type: ADME, organism-based; parameters: dose 7.5 mg/kg, time < 24 hr, route intravenous; conditions: in vivo; summary of the method: as §3
[23] = Terminal half-life in Wistar rat at 7.5 mg/kg, iv administered as single dose by UPLC-MS/MS method; assay type: ADME, organism-based; conditions: in vivo, read-out: beta t1/2 (converted); summary of the method: as §3
[24] = Cmax in Wistar rat at 7.5 mg/kg, iv administered as single dose by UPLC-MS/MS method; assay type: ADME, organism-based; parameters: dose 7.5 mg/kg, route intravenous; conditions: in vivo; summary of the method: as §3
BXPC-3 [25] = assay: Cytotoxicity against human BxPC3 cells assessed as decrease in cell viability at 0.1 to 200 uM after 48 hrs by MTT assay; assay type: functional, cell-based; summary of the method: as §1
[26] = Drug uptake in HEK293 cells at 25 uM after 15 mins by UPLC-MS/MS method; assay type: ADME, cell-based; conditions: human, hek293, 0.25 h; summary of the method: as §5
[27] = Cmax in Wistar rat at 50 mg/kg, po administered as single dose by UPLC-MS/MS method; assay type: ADME, organism-based; parameters: dose 50 mg/kg, route oral; conditions: in vivo; summary of the method: as §3
[28] = Tmax in Wistar rat at 7.5 mg/kg, iv administered as single dose by UPLC-MS/MS method; assay type: ADME, organism-based; conditions: in vivo; summary of the method: as §3

fold change (FC) [2]	half-life [3]	AUC (Rattus norvegicus [4])	Ratio [5]	Vmax [6]	Ratio [7]	Tmax [8]	half-life at 5 µM [10]	bioavailability [11]	half-life at 5 µM [12]	half-life at 5 µM [14]	half-life at 5 µM [16]	concentration at 2 h [17]	half-life at 5 µM [19]	SMILES	Activity (BXPC-3 [1])	other results
5 to 15	2.3 h	11.1 µg·h/mL	2.2 to 3.7	0.4344 nmol/mg	1.6 to 3.6	1.2 h	–	–	–	–	–	–	–	C[N+](C)(C)CC(CC(=O)[O-])OC(=O)CCCCCCC(=O)Nc1ccn([C@@H]2O[C@H](CO)[C@@H](O)C2(F)F)c(=O)n1 (some centres not stated)	Dose-dependent effect	–
5 to 15	6.2 h	14.9 µg·h/mL	2.2 to 3.7	0.2013 nmol/mg	1.6 to 3.6	1 h	5.5 h	12%	28.4 h	15.5 h	3.7 h	2.46 µg/mL	50.9 h	C[N+](C)(C)CC(CC(=O)[O-])OC(=O)CCC(=O)Nc1ccn([C@@H]2O[C@H](CO)[C@@H](O)C2(F)F)c(=O)n1 (some centres not stated)	Dose-dependent effect	Ratio [9]: 2 to 10; uptake ratio at 25 µM (OCTN2): 3 to 8; bioavailability [13]: 6%; Ratio [15]: 25; Ratio [18]: 25; Stability [20]: Stable
–	5.4 h	15.9 µg·h/mL	2.2 to 3.7	0.3884 nmol/mg	1.6 to 3.6	1.8 h	–	–	–	–	–	–	–	C[N+](C)(C)CC(CC(=O)[O-])OC(=O)CCCCCCCCC(=O)Nc1ccn([C@@H]2O[C@H](CO)[C@@H](O)C2(F)F)c(=O)n1 (some centres not stated)	Dose-dependent effect	–
–	4.3 h	9.03 µg·h/mL	–	–	–	1.9 h	1 h	–	10.3 h	32.7 h	1.7 h	–	116 h	CCCC(=O)Nc1ccn([C@@H]2O[C@H](CO)[C@@H](O)C2(F)F)c(=O)n1	–	half-life at 5 µM [21]: 45.9 h
–	2.3 h	5.62 µg·h/mL	–	–	–	1.7 h	–	3.2%	–	–	–	0.199 µg/mL	–	Nc1ccn([C@@H]2O[C@H](CO)[C@@H](O)C2(F)F)c(=O)n1 [GEMCITABINE]	–	AUC (Rattus norvegicus [22]): 26.7 µg·h/mL; half-life [23]: 4.4 h; Cmax [24]: 7.1 µg/mL; Activity (BXPC-3 [25]): Active; Drug uptake [26]: Not Active; Cmax [27]: 1.32 µg/mL; Tmax [28]: 0.5 h
